Published values gathered from unrelated publications.
Each line is one published result; the experiments were not run side by side.
Observed: cell growth or viability

COc1c(C)cnc(Cn2cnc3c(Cl)nc(N)nc32)c1C — IC50 (MB002; 7 days): 0.0974 µM
CC(=O)OC[C@H]1O[C@@H]([S-])[C@H](OC(C)=O)[C@@H](OC(C)=O)[C@@H]1OC(C)=O.CCP(CC)CC.[Au+] — Kb (KB 3-1; WST-1): 0.1 µM
COc1cc(Nc2nccc(-c3cnn4nc(OC)ccc34)n2)cc(C(F)(F)F)c1 — IC50 (SK-LU-1; ATP luminescence): 1.1 µM
O=C(NO)c1ccc(CN(c2cnccn2)c2cnccn2)cc1 — GI50 (B16-F10): > 20 µM
CC(=O)c1sc(=NN=C(C)c2c(O)c3ccccc3oc2=O)n(C)c1C — IC50 (human Skin fibroblast; MTT; 48 h): > 100 µM
CCC(=O)N1CCN(c2ccc(-n3c(=O)ccc4cnc5ccc(-c6cnc7ccccc7c6)cc5c43)cc2C(F)(F)F)CC1 — IC50 (MB002; 7 days): 0.0154 µM
CO[C@]1(C(=O)N[C@@H](C)c2ccc(-n3cc(F)cn3)nc2)CC[C@H](c2nc(C)cc(Nc3cc(C)[nH]n3)n2)CC1 — GI50 (BT-474; ATP luminescence; 72 h): > 10 µM
CC(=O)Nc1cccc(-n2c(=O)n(C3CC3)c(=O)c3c(Nc4ccc(I)cc4F)n(C)c(=O)c(C)c32)c1 — viability (Calu-6; resazurin; 6.25 nM; 72 h): 74.2%
O=C(NC[C@H](O)CO)c1ccncc1Nc1ccc(I)cc1F — IC50 (MB002; 7 days): > 10 µM
CC(C)C[C@H](NC(=O)[C@H](Cc1ccccc1)NC(=O)c1cnccn1)B(O)O — IC50 (SW948; ATP luminescence): 0.012 µM
Cc1cc2c(cc1N1C(=O)c3cccc4c(CCCO)ccc(c34)C1=O)n(C)c(=O)n2C (racemic) — GI50 (SW-403; resazurin): > 10 µM
CCCCCCCCCC(=O)N[C@@H](Cc1c[nH]c2ccccc12)C(=O)N[C@H](CC(N)=O)C(=O)N[C@@H](CC(=O)O)C(=O)N[C@@H]1C(=O)NCC(=O)N[C@@H](CCCNC(=O)CCC(=O)N2Cc3ccccc3-c3c(nnn3CCC[C@H](NC(=O)CCCCC[N+]3=C(C=CC4=CC(=CC=C5N(C)c6ccccc6C5(C)C)CCC4)C(C)(C)c4ccccc43)C(=O)NCCCCNC(=O)CCC(=O)N3Cc4ccccc4-c4c(nnn4CCOCCOCCOCCNC(=O)CN4CCN(CC(=O)NCCNC(=O)c5cccc(O)c5O)CCN(CC(=O)NCCNC(=O)c5cccc(O)c5O)CCN(CC(=O)NCCNC(=O)c5cccc(O)c5O)CC4)-c4ccccc43)-c3ccccc32)C(=O)N[C@@H](CC(=O)O)C(=O)N[C@H](C)C(=O)N[C@@H](CC(=O)O)C(=O)NCC(=O)N[C@H](CO)C(=O)N[C@@H]([C@H](C)CC(=O)O)C(=O)N[C@@H](CC(=O)c2ccccc2N)C(=O)O[C@@H]1C — Kb (KB 3-1; WST-1): > 64 µM
Nc1cc(C(F)(F)F)c(-c2cc(N3CCOCC3)nc(N3CCOCC3)n2)cn1 — IC50 (MB002; 7 days): 0.173 µM
